Measurements taken from ChEMBL document CHEMBL1129331, “Synthesis and physicochemical, biological, and pharmacological properties of new bile acids amidated with cyclic amino acids” (J Med Chem, 1996).
Values after ≈ are worked out from the molar mass of the structure shown.

What was measured:
[1] = (§1) The compound was incubated with cholylglycine hydrolase and tested for determining the stability towards C-24 Deamination; type: ADME
Rattus norvegicus [2] = assay: Lactate dehydrogenase in Bile Fistula rats after iv coinfusion of TCDCA and compound.; type: ADME, organism-based; details: in vivo
Method in brief: (§2)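 Bile fistula Sprague-Dawley rats (200-250 g). TCDCA and test bile acid given as sodium salts, coinfused via jugular vein, each at 8 μmol/min/kg for 1 h. Bile collected at 30-min intervals for 3 h. Calcium, ALP and LDH in bile measured enzymatically; bile acid composition by HPLC (65% methanol, 15 mM ammonium acetate, pH 5.4). Mean ± SD.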

cholylglycine hydrolase = assay: as §1; type: ADME; details: cholylglycine hydrolase
Rattus norvegicus [3] = assay: Secretion of Bile acids in Bile Fistula rats after the iv administration of compound, expressed as the residual secretion rate; type: ADME, organism-based; details: in vivo
Method in brief: (§3)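 Male Sprague-Dawley rats (300-330 g), urethane-anesthetized, bile duct cannulated. After 1 h baseline, sodium salt infused via femoral vein at 10 μmol/min/kg for 1 h; bile collected at 15-min intervals for 3 h. Flow measured gravimetrically; bile acids, cholesterol and phospholipid measured enzymatically. Smax and Tmax read from secretion-time plots; Rs is the rate at hour 3. Mean ± SD, n=6.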

Rattus norvegicus [4] = assay: Secretion of cholesterol in Bile Fistula rats after the iv administration of compound, expressed as the maximum secretion rate; type: ADME, organism-based; details: in vivo
Method in brief: (§4)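 Anaesthetised (ethyl carbamate) male Sprague-Dawley rats, 300-330 g, bile duct cannulated; after 1 h baseline, bile acid sodium salts infused via femoral vein at 10 μmol/min/kg for 1 h. Bile collected 3 h at 15 min intervals; flow gravimetric; BA, cholesterol, phospholipid by enzymatic assays. Smax, Tmax from secretion-vs-time plots; Rs = rate at third hour. n=6, mean ± SD.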

[5] = Critical micellar pH was determined
Method in brief: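 20 mL of 50 mM bile salt solution titrated with 0.1 M HCl. CMpH is taken as the pH at which precipitate of the protonated form is first seen by turbidity at 500 nm. Confirmed by back-titration with 0.1 M NaOH until the suspension clears.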

[6] = Partition coefficient (logP); type: physicochemical; details: octanol/water
Method in brief: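 Octanol/water partition coefficient of the protonated species, calculated rather than measured.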

Rattus norvegicus [7] = assay: Secretion of Bile in Bile Fistula rats after the iv administration of compound, expressed as the maximum secretion rate; type: ADME, organism-based; details: in vivo; method in brief: as §3
Rattus norvegicus [8] = assay: Secretion of phospholipid in Bile Fistula rats after the iv administration of compound, expressed as the maximum secretion rate; type: ADME, organism-based; details: in vivo; method in brief: as §4
[9] = The compound was incubated with human stools and tested for determining the stability towards 7-dehydroxylation; type: ADME, organism-based
Method in brief: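 Homogenized fresh human stool (500 mg) in 5 mL chopped meat-glucose medium; bile acid added at 0.05 mM final; 37 °C. Sampled at 0–72 h and stopped with 30% KOH. Bile acids recovered by C-18 solid-phase extraction, then analyzed by TLC and by HPLC with 75% methanol/15 mM ammonium acetate, pH 5.4.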

[10] = Acidity constant was determined; type: ADME
Rattus norvegicus [11] = assay: Maximum biliary secretion rate of TCDCA after iv coinfusion in Bile fistula rats.; type: ADME, organism-based; details: in vivo; method in brief: as §2
Rattus norvegicus [12] = assay: Secretion of Bile in Bile Fistula rats after the iv administration of compound, expressed as the residual secretion rate; type: ADME, organism-based; details: in vivo; method in brief: as §4
Rattus norvegicus [13] = assay: Alkaline phosphatase in Bile Fistula rats after iv coinfusion of TCDCA and compound.; type: ADME, organism-based; details: in vivo; method in brief: as §2
[14] = Relative lipophilicity was determined; type: physicochemical; details: C-18 reverse phase HPLC
Method in brief: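 C-18 reverse-phase HPLC run isocratically at 0.9 mL/min. Mobile phase 65% (v/v) aqueous methanol with 2 mM ammonium acetate, pH 7, so that all bile acids are fully ionized.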

Rattus norvegicus [15] = assay: Bile flow in Bile Fistula rats after iv coinfusion of TCDCA and compound.; type: ADME, organism-based; details: in vivo; method in brief: as §2
Rattus norvegicus [16] = assay: Secretion of Bile acids in Bile Fistula rats after the iv administration of compound, expressed as the maximum secretion rate; type: ADME, organism-based; details: in vivo; method in brief: as §4
Rattus norvegicus [17] = assay: Secretion of cholesterol in Bile Fistula rats after the iv administration of compound, expressed as the residual secretion rate; type: ADME, organism-based; details: in vivo; method in brief: as §3
Rattus norvegicus [18] = assay: Calcium output in Bile Fistula rats after iv coinfusion of TCDCA and compound.; type: ADME, organism-based; details: in vivo; method in brief: as §2
Rattus norvegicus [19] = assay: Maximum biliary secretion rate of bile acids after iv coinfusion in Bile fistula rats.; type: ADME, organism-based; details: in vivo; method in brief: as §2
[20] = Critical Micellar concentration was determined; type: ADME
Method in brief: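 Measured in water from surface tension, using the maximum bubble-pressure method.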

Rattus norvegicus [21] = assay: Secretion of phospholipid in Bile Fistula rats after the iv administration of compound, expressed as the residual secretion rate; type: ADME, organism-based; details: in vivo; method in brief: as §4
[22] = Water solubility was determined; type: ADME; details: read-out: WS
Method in brief: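 Protonated form; measured on saturated solutions at pH 1.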

In the case of `C[C@H](CCC(=O)NCCS(=O)(=O)O)[C@H]1CC[C@H]2[C@@H]3C[C@H](O)C4C[C@H](O)CC[C@]4(C)[C@H]3CC[C@]12C` (stereo in doubt; form 1), the T1/2 [1] is reported as 4 h.

With `CC(CCC(=O)NCC(=O)O)C1CC[C@H]2[C@@H]3[C@H](O)CC4C[C@H](O)CCC4(C)[C@H]3CCC12C` (stereo partly drawn) the “[LDH]max” value (Rattus norvegicus [2]) was 37 UI l-1, the half-life (cholylglycine hydrolase) was 4 h and the Rs (Rattus norvegicus [3]) was 0.8 µM/min/kg. It also gave an Smax (Rattus norvegicus [4]) of 51 nM/min/kg, a CMpH [5] of 7.1 and a logP [6] of 3.53. It also gave an Smax (Rattus norvegicus [7]) of 4.62 mL/h/kg, an Smax (Rattus norvegicus [8]) of 0.23 µM/min/kg and a half-life [9] of 2 h. It also gave a pKa [10] of 3.9, an Smax (Rattus norvegicus [11]) of 3.13 µM/min/kg and a Rs (Rattus norvegicus [12]) of 2.7 mL/h/kg. For the same molecule, the [ALP]max (Rattus norvegicus [13]) was 150 IU/L, the rK [14] was 0.85 and the Smax (Rattus norvegicus [15]) was 3.78 mL/h/kg. For the same molecule, the Smax (Rattus norvegicus [16]) was 6.1 µM/min/kg, the Rs (Rattus norvegicus [17]) was 18 nM/min/kg and the Smax (Rattus norvegicus [18]) was 0.22 µM/min/kg. It also gave an Smax (Rattus norvegicus [19]) of 3.33 µM/min/kg, a CMC [20] of 12 mM and a Rs (Rattus norvegicus [21]) of 0.1 µM/min/kg. The solubility [22] was 8 µM (≈ 3.6 µg/mL).
